Assay outcomes from PubChem BioAssay.
In the library only some 3.1% were active in any assay of this set; here they are far more common.
KCNQ1 block: inhibitors of human KCNQ1 channel, primary screen, cell-based, thallium flux, high-throughput. CHO-K1 KCNQ1, FluxOR thallium flux fluorescence; stronger effect = higher value. B-score at 10 µM. 310,000 compounds, 1.3% hits. AID 2642, 2010;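 active = compounds whose thallium flux B-score, printed positive for inhibition, exceeds three library SD while starting fluorescence stays within three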;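 also: channel opened by potassium depolarization with thallium stimulus after 20 min compound exposure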
Target sequence (P51787 whole entry, looked up): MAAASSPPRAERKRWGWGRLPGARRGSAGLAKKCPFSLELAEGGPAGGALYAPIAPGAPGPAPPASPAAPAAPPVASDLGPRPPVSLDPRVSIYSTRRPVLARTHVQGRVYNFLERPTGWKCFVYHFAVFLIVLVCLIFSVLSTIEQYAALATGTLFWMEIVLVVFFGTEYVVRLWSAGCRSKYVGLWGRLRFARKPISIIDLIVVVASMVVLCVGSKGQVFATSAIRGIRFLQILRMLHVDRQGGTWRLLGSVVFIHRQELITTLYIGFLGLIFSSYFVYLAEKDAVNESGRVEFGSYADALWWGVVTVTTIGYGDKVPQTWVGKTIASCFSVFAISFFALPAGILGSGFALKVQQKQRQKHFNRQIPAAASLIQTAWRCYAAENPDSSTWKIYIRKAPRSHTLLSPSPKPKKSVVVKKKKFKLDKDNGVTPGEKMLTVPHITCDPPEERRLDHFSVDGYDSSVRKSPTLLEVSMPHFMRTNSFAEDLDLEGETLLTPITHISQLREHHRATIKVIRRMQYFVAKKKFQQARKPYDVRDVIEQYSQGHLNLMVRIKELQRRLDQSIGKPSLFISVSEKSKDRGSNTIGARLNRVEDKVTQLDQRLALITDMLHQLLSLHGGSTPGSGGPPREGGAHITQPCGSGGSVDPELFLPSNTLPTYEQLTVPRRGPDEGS
KCNK9 block: KCNK9 potassium channel inhibitors, primary screen, HEK293 cells, thallium flux. Potassium channel subfamily K member 9 (Homo sapiens), Q9NPC2. FluxOR thallium flux fluorescence; stronger effect = lower value. B-score at 10 µM. 310,000 compounds, 1.2% hits;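 active = ratio B-score over 3 SD below the library mean, with starting fluorescence within 5 SD of its mean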;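 also: negative B-score means less thallium flux so channel inhibition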
KCNK3 inh: human KCNK3 channel inhibitors, primary screen, CHO cells, FluxOR thallium flux, B-score; Potassium channel subfamily K member 3 (Homo sapiens), O14649; FluxOR fluorescence; stronger effect = lower value; 340,000 compounds, 0.84% hits; B-score at 10 µM;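 active = B-score under library mean minus 4 SD, starting fluorescence ratio at most library mean plus 5 SD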;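 also: more negative B-score means stronger inhibition of thallium flux through KCNK3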
KCNQ1 pot: potentiators or activators of KCNQ1 channel, primary screen, cell-based, thallium flux, high-throughput; CHO-K1 KCNQ1, thallium flux FluxOR fluorescence; stronger effect = higher value; B-score at 10 µM; 310,000 compounds, 0.35% hits; AID 2648, 2010;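 active = fluorescence ratio B-score, a plate-corrected score, at least three library SD, with initial intensity B-score within 5 SD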
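assay system = CHO-K1 cells stably expressing KCNQ1 | medium = assay buffer, equal DMSO in all wells | timing = 37 °C overnight plating, 90-min dark dye load, 20-min compound pretreatment | measured by = kinetic FluxOR thallium fluorescence, 10-s 1-Hz baseline, 110-s post-stimulus read | measure = fluorescence change relative to baseline, converted to B score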
hERG protect: hERG rescue from dofetilide block, primary screen, cell-based, CHO-hERG, FluxOR thallium flux, dofetilide IC70. Voltage-gated inwardly rectifying potassium channel KCNH2 (Homo sapiens), Q12809. dofetilide IC70 present. activation (rescue from dofetilide block), less the hit threshold, % at 10 µM. 310,000 compounds, 0.51% hits. AID 1511, 2009;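 active = activation above the mean of controls blocked by dofetilide plus 5 SD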;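 also: thallium influx through hERG after potassium depolarization seen as dye fluorescence rise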
Each line names hits and unclear results; the compound was inactive in the other large screens.

O=S(=O)(Nc1cccc(-n2cnnn2)c1)c1cccc(Cl)c1	KCNQ1 pot 8
CCOc1ccccc1C(=O)N[C@H](C(=O)OCc1cc(=O)oc2cc(C)ccc12)C(C)C	KCNK9 block -6.7
CN[C@@H]1CC[C@H](c2ccc(Cl)c(Cl)c2)c2ccccc21	none (no result: hERG protect)
CCCN1/C(=C(\C#N)C2=NS(=O)(=O)c3ccccc32)N(C)c2ccccc21	none (no result: KCNQ1 block, KCNK9 block, KCNQ1 pot, hERG protect)
C=CCC1(CC=C)CCCN1C(=O)c1cc(COc2ccc(C)nc2)on1	KCNQ1 block 8
CCOC(=O)C1CCN(Cc2ccc(OC)c(C)c2OC)CC1	none
O=C(O)c1nc(NCc2ccccc2)ncc1Cl	none
CCC(=O)Nc1ccc(C(=O)CSc2nc3ccccc3cc2CC)cc1	KCNK9 block -7.2
COc1ccc(C(C(=O)NC2CCCC2)N(Cc2ccco2)C(=O)c2snc(C(N)=O)c2N)cc1OC (configuration not stated)	none
O=C(CSc1ncccn1)NCc1cccc(Cl)c1	hERG protect 6.3
COC(=O)C1=C(C(=O)OC)[C@@H]2N(C)c3ccccc3[C@@]23C[C@@H](CO)N(C(=O)C2CCC2)C3=N1	none
CSc1ccc(CNC(=O)Cc2ccc(NC(=O)C3=C(C)OCCS3)cc2)cc1	none
O=C(Nc1cccc(S(=O)(=O)N2CCOCC2)c1)C1CC1	none (no result: KCNQ1 block, KCNK9 block, KCNQ1 pot, hERG protect)
COc1ccc(N(C)S(=O)(=O)c2cccc(C(=O)OC(C(=O)Nc3cc(C)cc(C)c3)c3ccccc3)c2)cc1 (configuration not stated)	none
Cc1ccc(CN2CCN(/N=C/c3cc([N+](=O)[O-])ccc3Cl)CC2)cc1	none
NC(=O)C1CCN(Cc2cccc(OCc3ccccc3)c2)CC1	none
CC(=O)c1sc(NC(=O)c2cnc(Cl)c(Cl)c2)nc1C	KCNQ1 block 9
COC(=O)c1c(C)[nH]c(-c2csc(N)n2)c1C	none
CC(C)CCN1CCN(C2CCN(c3ccccc3)CC2)CC1CCO (configuration not stated)	none
Cc1cc(NC(=O)CSc2ncnc3c2cnn3-c2ccccc2)no1	hERG protect 14
COc1ccc(OCCNC(=O)c2ccc(C)cc2)cc1	none
COC(=O)C1=NN(C(=O)c2ccc(C)cc2)C(O)(c2ccc(Cl)cc2)C1 (configuration not stated)	KCNQ1 pot 37, hERG protect 50 (no result: KCNK3 inh)
O=C1CCCC/C1=N\Nc1ccc(OCc2ccccc2)cc1	none
COc1ccc(CC(=O)Nc2cccc(-c3nnc(-c4ccco4)o3)c2)cc1	none
O=C(c1ccccc1Cl)N1CCN(Cc2ccc3c(c2)OCO3)CC1	KCNK9 block -7
Cc1ccc(NC(=O)c2ccccc2OCC(=O)Nc2ccccc2F)cc1S(=O)(=O)N(C)C	KCNK3 inh -9.6 (no result: KCNQ1 block, KCNK9 block, KCNQ1 pot, hERG protect)
S=c1[nH]nc(Cc2ccc(Br)cc2)n1/N=C/c1ccc(Cl)cc1	hERG protect 16
CCOC(=O)C1=C(CSc2nc3c(cc2C#N)CCC3)OC(N)=C(C#N)C1c1ccccc1 (configuration not stated)	KCNK9 block -6.73
O=c1c2cccnc2[nH]c(=S)n1CCC1=CCCCC1	KCNQ1 pot 27, hERG protect 30.8
Cc1[nH]c(=S)sc1Cc1ccc(F)cc1	KCNQ1 pot 9
CCc1ccc(NC(=O)C2=CC(c3ccc(OC)cc3)=NS(=O)(=O)N2C)cc1	KCNK9 block -7.6
Cc1cc(C(=O)COC(=O)C2=NNC(=O)CC2)c(C)n1-c1cccc(C(F)(F)F)c1	none
CC(OC(=O)CNC(=O)c1ccc(F)cc1)C(=O)Nc1ccc(S(=O)(=O)N2CCOCC2)cc1 (configuration not stated)	none (no result: KCNQ1 block, KCNK9 block, KCNQ1 pot, hERG protect)
COc1ccc2nc(NNC(=O)c3cc(=O)c4ccccc4o3)sc2c1	none
COc1ccccc1NC(=O)Cc1nnc(SCC(=O)c2ccccc2)n1C	none
COc1ccc(/C=N\NC(=S)SCN2C(=O)C3CCC(C)(C2=O)C3(C)C)cc1 (configuration not stated)	KCNQ1 pot 16
Cc1ccc(C#CC[N+]2(CC#Cc3ccc(C)cc3)CCCCC2)cc1	KCNQ1 block 12
Cc1cccc(NCc2ccccc2OCc2ccccc2F)c1	KCNQ1 block 9, KCNK9 block -7.46
CC(C)=CC(=O)O[C@@H]1Cc2cc3ccc(=O)oc3cc2OC1(C)C	none (no result: KCNQ1 block, KCNK9 block, KCNQ1 pot, hERG protect)
N#Cc1cc(-c2ccc(Cl)cc2)cnc1Sc1ccccc1	none
COc1ccc(NC(=O)NNC(=O)CCc2ccc(O)c(O)c2)cc1OC	none
O=C(NC(=S)Nc1cc(C(F)(F)F)ccc1N1CCOCC1)c1ccco1	hERG protect 5.7
CCN1CCN(Cc2cc(=O)oc3cc4c(cc23)CCC4)CC1	KCNQ1 block 8
CC(C)[C@H](NS(=O)(=O)c1ccccc1)C(=O)OCC(=O)NC(=O)NC1CCCCC1	none (no result: KCNQ1 block, KCNK9 block, KCNQ1 pot, hERG protect)
Cc1cc(Cl)c2oc(C(=O)N(C)CC3CCOCC3)c(C)c2c1	none
NC(=O)C1CCN(C(=O)/C=C/c2ccco2)CC1	none
COc1ccccc1CC(=O)N1CCC(CCC(=O)NC2CC2)CC1	none
CCN1C[C@@H]2[C@@H]3C(=O)N(C)C(=O)[C@@H]3[C@](CC)(C1=O)N2C(=O)c1ccc(Cl)cc1	none (no result: KCNQ1 block, KCNK9 block, KCNQ1 pot, hERG protect)
O=C(O)c1ccc(Cl)cc1Nc1nc2cc(Cl)ccc2o1	hERG protect 5.6
O=C(N/N=C/c1cccs1)c1cc(-c2ccncc2)nc2ccccc12	none
Cc1cccc(NCCC(=O)c2ccc([N+](=O)[O-])cc2)c1C	hERG protect 4.7
CC12CCC(=O)N1C(C(=O)N1CCN(c3ccc([N+](=O)[O-])cc3)CC1)CS2 (configuration not stated)	none (no result: KCNQ1 block, KCNK9 block, KCNQ1 pot, hERG protect)
S=c1nc(C2CCCCC2)[nH]c2ccccc12	KCNQ1 pot 22, hERG protect 10
N#Cc1c(-c2ccccc2Cl)cc(-c2ccccc2)nc1Br	KCNQ1 block 9
CCSc1nnc(NC(=O)NC(C)(C(F)(F)F)C(F)(F)F)s1	none
Cc1sc2nc(C(C)C)nc(SCC(=O)NCc3ccco3)c2c1C	KCNQ1 pot 12, hERG protect 8.7
COc1ccccc1CC(=O)Nc1cc2oc3ccccc3c2cc1OC	KCNK9 block -6.9
CC1(c2ccccc2)NC(=O)N(CC#N)C1=O (configuration not stated)	none
CCC1c2ccc(C)n2CCN1C(=O)Nc1ccccc1C(=O)OC (configuration not stated)	KCNK9 block -7
COc1ccc(CC(=O)Nc2cc3oc4ccccc4c3cc2OC)cc1	none
COc1ccc(C(=O)NNC(=O)C2CCCN(C3CC(=O)N(c4ccccc4)C3=O)C2)cc1 (configuration not stated)	none
Cc1cc(N2CCCC2)nc2ccc(NC(=S)NCCCN3CCC(C)CC3)cc12	none
CC(C)c1ccc2c(c1)C(c1cccs1)=NNC(c1ccncc1)=N2	KCNK9 block -7.43
Cc1noc(C)c1CSCC(=O)Nc1nc2c(F)cc(F)cc2s1	none (no result: KCNQ1 block, KCNK9 block, KCNQ1 pot, hERG protect)
CCOC(=O)C1=C(CSc2nc3c(cc2C#N)CN(C)CC3)OC(N)=C(C#N)C1c1ccccc1 (configuration not stated)	none (no result: KCNQ1 block, KCNK9 block, KCNQ1 pot, hERG protect)
CC(Oc1cccc(Cl)c1)C(=O)Nc1cc(S(=O)(=O)N2CCOCC2)ccc1N1CCCCC1 (configuration not stated)	KCNQ1 block 7
Clc1ccc(-c2csc(N3CCN(c4ccccc4)CC3)n2)cc1	none
